# Assay results: ChEMBL document CHEMBL1151946, “Doxazosin-related alpha1-adrenoceptor antagonists with prostate antitumor activity” (J Med Chem, 2009)
# Activity calls are given as the source filed them. The calls are words filed in the database; no cut-off is given here.
# Columns and labels:
# [1] = biological target: T1, Alpha-1B adrenergic receptor (Homo sapiens, UniProt P35368); assay: Displacement of [3H]prazosin from human Alpha-1B adrenoceptor expressed in CHO cells; type: cell-based
# T1 sequence (P35368 whole entry): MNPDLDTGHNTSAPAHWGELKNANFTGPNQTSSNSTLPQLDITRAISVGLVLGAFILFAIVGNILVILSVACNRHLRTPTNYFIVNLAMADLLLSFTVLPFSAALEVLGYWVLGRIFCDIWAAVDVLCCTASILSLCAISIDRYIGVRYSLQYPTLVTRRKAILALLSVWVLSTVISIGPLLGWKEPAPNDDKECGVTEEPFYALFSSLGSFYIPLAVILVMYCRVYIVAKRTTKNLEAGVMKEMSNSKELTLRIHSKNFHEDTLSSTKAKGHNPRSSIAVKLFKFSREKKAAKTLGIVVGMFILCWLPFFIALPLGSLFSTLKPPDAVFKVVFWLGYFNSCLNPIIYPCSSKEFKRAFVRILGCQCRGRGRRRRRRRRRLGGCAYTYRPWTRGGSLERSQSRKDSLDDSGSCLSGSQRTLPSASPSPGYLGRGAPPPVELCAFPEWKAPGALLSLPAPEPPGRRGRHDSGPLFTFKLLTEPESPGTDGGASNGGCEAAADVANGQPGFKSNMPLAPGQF
# Procedure, shortened: (§1)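 Radioligand competition binding used [3H]prazosin on membranes of CHO cells expressing human α1a, α1b or α1d adrenoceptor. IC50 values were converted to pKi by the Cheng-Prusoff equation. Data come from two to three experiments run in triplicate, agreeing within ±20%.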
# [2] = biological target: T2, Alpha-1D adrenergic receptor (Homo sapiens, UniProt P25100); assay: Displacement of [3H]prazosin from human Alpha-1D adrenoceptor expressed in CHO cells; type: cell-based; procedure, shortened: as §1
# T2 sequence (P25100 whole entry): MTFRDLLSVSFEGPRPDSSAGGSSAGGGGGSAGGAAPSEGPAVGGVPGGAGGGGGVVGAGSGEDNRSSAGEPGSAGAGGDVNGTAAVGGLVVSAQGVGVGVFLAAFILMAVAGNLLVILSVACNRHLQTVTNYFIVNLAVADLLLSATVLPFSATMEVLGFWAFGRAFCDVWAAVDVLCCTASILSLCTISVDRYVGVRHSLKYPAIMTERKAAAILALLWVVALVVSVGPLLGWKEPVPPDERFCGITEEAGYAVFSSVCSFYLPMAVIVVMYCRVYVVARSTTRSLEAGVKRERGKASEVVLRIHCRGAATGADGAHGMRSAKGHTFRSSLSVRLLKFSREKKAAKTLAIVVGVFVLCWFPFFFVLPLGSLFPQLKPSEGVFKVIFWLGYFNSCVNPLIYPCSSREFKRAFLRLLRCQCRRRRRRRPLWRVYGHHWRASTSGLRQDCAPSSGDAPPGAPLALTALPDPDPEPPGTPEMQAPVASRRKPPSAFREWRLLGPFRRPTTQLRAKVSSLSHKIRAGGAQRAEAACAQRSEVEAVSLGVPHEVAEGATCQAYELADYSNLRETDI
# PC-3 [3] = assay: Cytotoxicity against human PC3 cells after 72 hrs by CellTitter-Glo luminescent cell viability assay; type: functional, cell-based; conditions: PC-3, 72 h
# [4] = biological target: T3, Alpha-1A adrenergic receptor (Homo sapiens, UniProt P35348); assay: Displacement of [3H]prazosin from human alpha1A adrenoceptor expressed in CHO cells; type: cell-based; procedure, shortened: as §1
# T3 sequence (P35348 whole entry): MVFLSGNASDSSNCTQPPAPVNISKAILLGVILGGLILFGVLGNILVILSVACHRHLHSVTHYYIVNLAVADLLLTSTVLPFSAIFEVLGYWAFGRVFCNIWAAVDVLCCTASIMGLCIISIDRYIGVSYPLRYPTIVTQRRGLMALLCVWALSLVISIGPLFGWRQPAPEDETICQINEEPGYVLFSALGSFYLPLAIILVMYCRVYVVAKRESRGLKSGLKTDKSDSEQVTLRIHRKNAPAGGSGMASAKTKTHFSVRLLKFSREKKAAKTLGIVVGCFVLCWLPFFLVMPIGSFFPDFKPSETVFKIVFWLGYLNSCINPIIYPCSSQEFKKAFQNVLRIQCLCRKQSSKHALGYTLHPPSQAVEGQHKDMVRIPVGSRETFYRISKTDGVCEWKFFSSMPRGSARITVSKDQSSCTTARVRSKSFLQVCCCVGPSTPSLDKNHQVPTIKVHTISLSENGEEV
# [5] = biological target: T4, Alpha-1A adrenergic receptor (Rattus norvegicus, UniProt P43140); assay: Antagonist activity at rat alpha1A adrenoceptor assessed as inhibition if norepinephrine-induced contraction of vas deference; type: functional; conditions: read-out: pA2 (converted)
# T4 sequence (P43140 whole entry): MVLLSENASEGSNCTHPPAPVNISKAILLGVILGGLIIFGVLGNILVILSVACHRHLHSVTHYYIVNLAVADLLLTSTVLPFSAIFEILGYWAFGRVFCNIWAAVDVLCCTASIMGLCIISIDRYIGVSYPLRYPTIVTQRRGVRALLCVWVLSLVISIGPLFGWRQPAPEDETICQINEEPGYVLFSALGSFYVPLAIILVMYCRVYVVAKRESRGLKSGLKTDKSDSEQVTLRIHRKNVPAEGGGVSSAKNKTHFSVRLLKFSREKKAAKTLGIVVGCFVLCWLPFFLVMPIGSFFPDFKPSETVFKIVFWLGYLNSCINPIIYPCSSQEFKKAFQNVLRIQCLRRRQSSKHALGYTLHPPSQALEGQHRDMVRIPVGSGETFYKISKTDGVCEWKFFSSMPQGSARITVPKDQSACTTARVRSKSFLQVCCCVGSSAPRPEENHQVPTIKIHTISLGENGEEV
# Procedure, shortened: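 Isolated rat tissue contraction assay. The α1A response used vas deferens with (-)-noradrenaline as agonist, α1D used thoracic aorta with (-)-noradrenaline, and α1B used spleen with (-)-phenylephrine. pA2 values are means ± SEM over three antagonist concentrations, each tested at least four times. Where the Schild slope differed from unity, pKB was calculated by van Rossum at the lowest antagonist concentration giving log(CR−1) ≥0.5.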
# NHDF [6] = assay: Cytotoxicity against human NHDF cells after 72 hrs by CellTitter-Glo luminescent cell viability assay; type: functional, cell-based
# PC-3 [7] = assay: Induction of apoptosis in human PC3 cells assessed as caspase 3/7 activation after 24 hrs by Caspase-Glo 3/7 assay; type: functional, cell-based; conditions: PC-3, 24 h
# NHDF [8] = assay: Induction of apoptosis in human NHDF cells assessed as caspase 3/7 activation after 24 hrs Caspase-Glo 3/7 assay; type: functional, cell-based
# PC-3 [9] = assay: Induction of apoptosis in human PC3 cells xenografted in NU/NU mouse assessed as DNA fragmentation at 0.3 to 3 mg/kg by agarose gel electrophoresis; type: functional, organism-based
# Procedure, shortened: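 DNA from PC-3 subcutaneous tumors of orally treated nude mice was run on an electrophoretic gel. Apoptosis was scored as a DNA ladder pattern.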
# DU-145 [10] = assay: Cytotoxicity against human DU145 cells after 72 hrs by CellTitter-Glo luminescent cell viability assay; type: functional, cell-based; conditions: DU-145, 72 h
# DU-145 [11] = assay: Induction of apoptosis in human DU145 cells assessed as caspase 3/7 activation after 24 hrs Caspase-Glo 3/7 assay; type: functional, cell-based; conditions: Homo sapiens, DU-145, 24 h
# LNCaP [12] = assay: Cytotoxicity against human LNCAP cells after 72 hrs by CellTitter-Glo luminescent cell viability assay; type: functional, cell-based
# PC-3 [13] = assay: Antiangiogenic activity in human PC3 cells xenografted in NU/NU mouse assessed as reduction vascularization at 3 mg/kg by immunohistochemistry; type: functional, organism-based; design: dose 3 mg/kg
# Procedure, shortened: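 Vascularization of PC-3 flank tumors from nude mice dosed orally was assessed by immunohistochemistry with rat anti-mouse CD31 monoclonal antibody as endothelial marker. Doses were 0.3, 1 and 3 mg/kg.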
# LNCaP [14] = assay: Induction of apoptosis in human LNCAP cells assessed as caspase 3/7 activation after 24 hrs Caspase-Glo 3/7 assay; type: functional, cell-based; conditions: Homo sapiens, LNCaP, 24 h; read-out: EC50
Ki [1] [µM],Ki [2] [µM],Ki [4] [µM],Kb [5] [µM],EC50 (PC-3 [7]) [µM],EC50 (NHDF [8]) [µM],EC50 (DU-145 [11]) [µM],EC50 (LNCaP [14]) [µM],Compound,IC50 (PC-3 [3]) [µM],EC50 (NHDF [6]) [µM],IC50 (NHDF [6]) [µM],Activity (PC-3 [9]),EC50 (DU-145 [10]) [µM],IC50 (DU-145 [10]) [µM],IC50 (LNCaP [12]) [µM],Activity (PC-3 [13]),EC50 (PC-3 [3]) [µM]
0.00141,0.00049,0.00339,–,–,–,–,–,"COc1cc2nc(N3CCN(C(=O)C4COc5ccccc5O4)[C@@H]4CCCC[C@@H]43)nc(N)c2cc1OC (single isomer, unassigned)",1.02,–,–,–,–,–,–,–,–
0.000324,0.00017,0.0055,0.00123,–,–,–,–,COc1cc2nc(N3CCN(C(=O)c4ccco4)[C@H]4CCCC[C@H]43)nc(N)c2cc1OC [CYCLAZOSIN],–,–,–,–,–,–,–,–,–
–,–,–,–,> 100,40.4,> 100,100,COc1cc2nc(N3CCN(C(=O)C4COc5ccccc5O4)CC3)nc(N)c2cc1OC (stereo unspecified) [DOXAZOSIN],38.6,40.4,43,Active,> 100,37.4,28.1,Active,> 100
